ChEMBL document CHEMBL4024754, “Development of Potent, Protease-Resistant Agonists of the Parathyroid Hormone Receptor with Broad β Residue Distribution” (J Med Chem, 2017)
Values belong to the compound of their own block, whether it stands above or below them. Calls of active or inactive are those of the source. The calls are words filed in the database; no cut-off is given here. Peptide text beside a SMILES is read from it. * marks the point of attachment. ACPC(1S,2S) = N[C@H]1CCC[C@@H]1C(=O)*

Assays:
Type in all cases: functional, cell-based
[1] = target: T1, Parathyroid hormone/parathyroid hormone-related peptide receptor (Homo sapiens) (UniProt Q03431); test: Agonist activity at human PTH1 receptor expressed in human GP2.3 cells assessed as induction of cAMP after 12 to 20 mins by luciferase reporter gene assay relative to PTH(1 to 34 residues)-NH2
T1 sequence (whole entry): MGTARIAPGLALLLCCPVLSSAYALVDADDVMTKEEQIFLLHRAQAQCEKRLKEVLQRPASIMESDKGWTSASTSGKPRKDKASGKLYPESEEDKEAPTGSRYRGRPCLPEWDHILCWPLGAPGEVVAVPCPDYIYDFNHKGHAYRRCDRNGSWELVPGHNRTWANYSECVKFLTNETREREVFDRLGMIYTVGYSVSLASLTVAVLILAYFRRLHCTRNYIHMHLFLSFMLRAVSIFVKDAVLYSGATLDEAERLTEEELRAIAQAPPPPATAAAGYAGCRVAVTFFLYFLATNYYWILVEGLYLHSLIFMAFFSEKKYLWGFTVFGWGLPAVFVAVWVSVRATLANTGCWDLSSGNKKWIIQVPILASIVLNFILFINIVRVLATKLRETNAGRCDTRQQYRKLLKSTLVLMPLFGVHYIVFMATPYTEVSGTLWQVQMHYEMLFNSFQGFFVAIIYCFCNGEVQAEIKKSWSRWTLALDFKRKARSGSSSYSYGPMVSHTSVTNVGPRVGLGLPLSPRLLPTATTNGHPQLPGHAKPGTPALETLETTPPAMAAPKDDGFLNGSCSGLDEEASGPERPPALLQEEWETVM

[2] = target: T1, Parathyroid hormone/parathyroid hormone-related peptide receptor (Homo sapiens); test: Agonist activity at extracellular domain truncate human PTH1 receptor expressed in GD5 cells assessed as induction of cAMP after 12 to 20 mins by luciferase reporter gene assay
Procedure, shortened: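 HEK293-derived lines stably expressing Glosensor cAMP reporter plus full-length human PTHR1 (GP2.3) or ECD-truncated PTHR1 (GD5). Confluent monolayers preincubated at room temperature in CO2-independent medium with 0.5 mM D-luciferin until baseline stable (30 min), then varied agonist concentrations added. Maximal luminescence (12−20 min) used for sigmoidal variable-slope fits.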

[3] = target: T2, Parathyroid hormone/parathyroid hormone-related peptide receptor (Homo sapiens, UniProt Q03431); test: Agonist activity at human PTH1 receptor expressed in human GP2.3 cells assessed as induction of cAMP after 12 to 20 mins by luciferase reporter gene assay; conditions: read-out: EC50
T2 sequence (Q03431 whole entry): T1 sequence (whole entry)

SMILES: CC[C@H](C)[C@H](NC(=O)[C@H](CCC(=O)O)NC(=O)[C@H](CO)NC(=O)[C@@H](NC(=O)[C@H]1CCC[C@@H]1N)C(C)C)C(=O)N[C@@H](CCC(N)=O)C(=O)N[C@@H](CC(C)C)C(=O)N[C@@H](CCSC)C(=O)N[C@@H](Cc1cnc[nH]1)C(=O)N[C@@H](CC(N)=O)C(=O)N[C@@H](CC(C)C)C(=O)NCC(=O)N[C@@H](CCCCN)C(=O)N[C@@H](Cc1cnc[nH]1)C(=O)N[C@@H](CC(C)C)C(=O)N[C@@H](CC(N)=O)C(=O)N[C@@H](CO)C(=O)N[C@@H](CCSC)C(=O)N[C@@H](CCC(=O)O)C(=O)N[C@@H](CCCNC(=N)N)C(=O)N[C@H](C(=O)N[C@@H](CCC(=O)O)C(=O)N[C@@H](Cc1c[nH]c2ccccc12)C(=O)N[C@@H](CC(C)C)C(=O)N[C@@H](CCCNC(=N)N)C(=O)N[C@@H](CCCCN)C(=O)N[C@@H](CCCCN)C(=O)N[C@@H](CC(C)C)C(=O)N[C@@H](CCC(N)=O)C(=O)N[C@@H](CC(=O)O)C(=O)N[C@H](C(=O)N[C@@H](Cc1cnc[nH]1)C(=O)N[C@@H](CC(N)=O)C(=O)N[C@@H](Cc1ccccc1)C(N)=O)C(C)C)C(C)C ({ACPC(1S,2S)}-VSEIQLMHNLGKHLNSMERVEWLRKKLQDVHNF-NH2)
fold change (FC) [1]: 1.6
Activity [2]: Active
EC50 [3]: 150 pM

SMILES: CC[C@H](C)[C@H](NC(=O)[C@H](CCC(=O)O)NC(=O)[C@H](CO)NC(=O)[C@@H](NC(=O)[C@@H](N)CO)C(C)C)C(=O)N[C@@H](CCC(N)=O)C(=O)N[C@@H](CC(C)C)C(=O)N[C@H]1CCC[C@@H]1C(=O)N[C@@H](Cc1cnc[nH]1)C(=O)N[C@@H](CC(N)=O)C(=O)N[C@@H](CC(C)C)C(=O)NCC(=O)N[C@@H](CCCCN)C(=O)N[C@@H](Cc1cnc[nH]1)C(=O)N[C@@H](CC(C)C)C(=O)N[C@@H](CC(N)=O)C(=O)N[C@@H](CO)C(=O)N[C@@H](CCSC)C(=O)N[C@@H](CCC(=O)O)C(=O)N[C@@H](CCCNC(=N)N)C(=O)N[C@H](C(=O)N[C@@H](CCC(=O)O)C(=O)N[C@@H](Cc1c[nH]c2ccccc12)C(=O)N[C@@H](CC(C)C)C(=O)N[C@@H](CCCNC(=N)N)C(=O)N[C@@H](CCCCN)C(=O)N[C@@H](CCCCN)C(=O)N[C@@H](CC(C)C)C(=O)N[C@@H](CCC(N)=O)C(=O)N[C@@H](CC(=O)O)C(=O)N[C@H](C(=O)N[C@@H](Cc1cnc[nH]1)C(=O)N[C@@H](CC(N)=O)C(=O)N[C@@H](Cc1ccccc1)C(N)=O)C(C)C)C(C)C
fold change (FC) [1]: 107
Activity [2]: Active
EC50 [3]: 9740 pM

SMILES: CC[C@H](C)[C@H](NC(=O)[C@H](CCC(=O)O)NC(=O)[C@H]1CCC[C@@H]1NC(=O)[C@@H](NC(=O)[C@@H](N)CO)C(C)C)C(=O)N[C@@H](CCC(N)=O)C(=O)N[C@@H](CC(C)C)C(=O)N[C@@H](CCSC)C(=O)N[C@@H](Cc1cnc[nH]1)C(=O)N[C@@H](CC(N)=O)C(=O)N[C@@H](CC(C)C)C(=O)NCC(=O)N[C@@H](CCCCN)C(=O)N[C@@H](Cc1cnc[nH]1)C(=O)N[C@@H](CC(C)C)C(=O)N[C@@H](CC(N)=O)C(=O)N[C@@H](CO)C(=O)N[C@@H](CCSC)C(=O)N[C@@H](CCC(=O)O)C(=O)N[C@@H](CCCNC(=N)N)C(=O)N[C@H](C(=O)N[C@@H](CCC(=O)O)C(=O)N[C@@H](Cc1c[nH]c2ccccc12)C(=O)N[C@@H](CC(C)C)C(=O)N[C@@H](CCCNC(=N)N)C(=O)N[C@@H](CCCCN)C(=O)N[C@@H](CCCCN)C(=O)N[C@@H](CC(C)C)C(=O)N[C@@H](CCC(N)=O)C(=O)N[C@@H](CC(=O)O)C(=O)N[C@H](C(=O)N[C@@H](Cc1cnc[nH]1)C(=O)N[C@@H](CC(N)=O)C(=O)N[C@@H](Cc1ccccc1)C(N)=O)C(C)C)C(C)C
fold change (FC) [1]: 126
Activity [2]: Active
EC50 [3]: 11500 pM

SMILES: CC[C@H](C)[C@H](NC(=O)[C@H](CCC(=O)O)NC(=O)[C@H](CO)NC(=O)[C@H]1CCC[C@@H]1NC(=O)[C@@H](N)CO)C(=O)N[C@@H](CCC(N)=O)C(=O)N[C@@H](CC(C)C)C(=O)N[C@@H](CCSC)C(=O)N[C@@H](Cc1cnc[nH]1)C(=O)N[C@@H](CC(N)=O)C(=O)N[C@@H](CC(C)C)C(=O)NCC(=O)N[C@@H](CCCCN)C(=O)N[C@@H](Cc1cnc[nH]1)C(=O)N[C@@H](CC(C)C)C(=O)N[C@@H](CC(N)=O)C(=O)N[C@@H](CO)C(=O)N[C@@H](CCSC)C(=O)N[C@@H](CCC(=O)O)C(=O)N[C@@H](CCCNC(=N)N)C(=O)N[C@H](C(=O)N[C@@H](CCC(=O)O)C(=O)N[C@@H](Cc1c[nH]c2ccccc12)C(=O)N[C@@H](CC(C)C)C(=O)N[C@@H](CCCNC(=N)N)C(=O)N[C@@H](CCCCN)C(=O)N[C@@H](CCCCN)C(=O)N[C@@H](CC(C)C)C(=O)N[C@@H](CCC(N)=O)C(=O)N[C@@H](CC(=O)O)C(=O)N[C@H](C(=O)N[C@@H](Cc1cnc[nH]1)C(=O)N[C@@H](CC(N)=O)C(=O)N[C@@H](Cc1ccccc1)C(N)=O)C(C)C)C(C)C
fold change (FC) [1]: 3
Activity [2]: Active
EC50 [3]: 270 pM

More lines, in order of falling EC50 [3], values ahead:

fold change (FC) [1]: 3.7
Activity [2]: Active
EC50 [3]: 340 pM
SMILES: CC[C@H](C)[C@H](NC(=O)[C@H](CCC(=O)O)NC(=O)[C@H](CO)NC(=O)[C@@H](NC(=O)[C@@H](N)CO)C(C)C)C(=O)N[C@H]1CCC[C@@H]1C(=O)N[C@@H](CC(C)C)C(=O)N[C@@H](CCSC)C(=O)N[C@@H](Cc1cnc[nH]1)C(=O)N[C@@H](CC(N)=O)C(=O)N[C@@H](CC(C)C)C(=O)NCC(=O)N[C@@H](CCCCN)C(=O)N[C@@H](Cc1cnc[nH]1)C(=O)N[C@@H](CC(C)C)C(=O)N[C@@H](CC(N)=O)C(=O)N[C@@H](CO)C(=O)N[C@@H](CCSC)C(=O)N[C@@H](CCC(=O)O)C(=O)N[C@@H](CCCNC(=N)N)C(=O)N[C@H](C(=O)N[C@@H](CCC(=O)O)C(=O)N[C@@H](Cc1c[nH]c2ccccc12)C(=O)N[C@@H](CC(C)C)C(=O)N[C@@H](CCCNC(=N)N)C(=O)N[C@@H](CCCCN)C(=O)N[C@@H](CCCCN)C(=O)N[C@@H](CC(C)C)C(=O)N[C@@H](CCC(N)=O)C(=O)N[C@@H](CC(=O)O)C(=O)N[C@H](C(=O)N[C@@H](Cc1cnc[nH]1)C(=O)N[C@@H](CC(N)=O)C(=O)N[C@@H](Cc1ccccc1)C(N)=O)C(C)C)C(C)C

fold change (FC) [1]: 1.9
Activity [2]: Active
EC50 [3]: 170 pM
SMILES: CSCC[C@H](NC(=O)[C@H](CO)NC(=O)[C@H](CC(N)=O)NC(=O)[C@H](CC(C)C)NC(=O)[C@H](Cc1cnc[nH]1)NC(=O)[C@H](CCCCN)NC(=O)CNC(=O)[C@H](CC(C)C)NC(=O)[C@H](CC(N)=O)NC(=O)[C@H](Cc1cnc[nH]1)NC(=O)[C@H](CCSC)NC(=O)[C@H](CC(C)C)NC(=O)[C@H](CCC(N)=O)NC(=O)[C@H]1CCC[C@@H]1NC(=O)[C@H](CCC(=O)O)NC(=O)[C@H](CO)NC(=O)[C@@H](NC(=O)[C@@H](N)CO)C(C)C)C(=O)N[C@@H](CCC(=O)O)C(=O)N[C@@H](CCCNC(=N)N)C(=O)N[C@H](C(=O)N[C@@H](CCC(=O)O)C(=O)N[C@@H](Cc1c[nH]c2ccccc12)C(=O)N[C@@H](CC(C)C)C(=O)N[C@@H](CCCNC(=N)N)C(=O)N[C@@H](CCCCN)C(=O)N[C@@H](CCCCN)C(=O)N[C@@H](CC(C)C)C(=O)N[C@@H](CCC(N)=O)C(=O)N[C@@H](CC(=O)O)C(=O)N[C@H](C(=O)N[C@@H](Cc1cnc[nH]1)C(=O)N[C@@H](CC(N)=O)C(=O)N[C@@H](Cc1ccccc1)C(N)=O)C(C)C)C(C)C

fold change (FC) [1]: 1.3
Activity [2]: Active
EC50 [3]: 120 pM
SMILES: CC[C@H](C)[C@H](NC(=O)[C@H](CCC(=O)O)NC(=O)[C@H](CO)NC(=O)[C@@H](NC(=O)[C@@H](N)CO)C(C)C)C(=O)N[C@@H](CCC(N)=O)C(=O)N[C@H]1CCC[C@@H]1C(=O)N[C@@H](CCSC)C(=O)N[C@@H](Cc1cnc[nH]1)C(=O)N[C@@H](CC(N)=O)C(=O)N[C@@H](CC(C)C)C(=O)NCC(=O)N[C@@H](CCCCN)C(=O)N[C@@H](Cc1cnc[nH]1)C(=O)N[C@@H](CC(C)C)C(=O)N[C@@H](CC(N)=O)C(=O)N[C@@H](CO)C(=O)N[C@@H](CCSC)C(=O)N[C@@H](CCC(=O)O)C(=O)N[C@@H](CCCNC(=N)N)C(=O)N[C@H](C(=O)N[C@@H](CCC(=O)O)C(=O)N[C@@H](Cc1c[nH]c2ccccc12)C(=O)N[C@@H](CC(C)C)C(=O)N[C@@H](CCCNC(=N)N)C(=O)N[C@@H](CCCCN)C(=O)N[C@@H](CCCCN)C(=O)N[C@@H](CC(C)C)C(=O)N[C@@H](CCC(N)=O)C(=O)N[C@@H](CC(=O)O)C(=O)N[C@H](C(=O)N[C@@H](Cc1cnc[nH]1)C(=O)N[C@@H](CC(N)=O)C(=O)N[C@@H](Cc1ccccc1)C(N)=O)C(C)C)C(C)C
